Experimental data taken from ChEMBL document CHEMBL5252669, “Semisynthetic blasticidin S ester derivatives show enhanced antibiotic activity” (RSC Med Chem, 2023).
Converted amounts (≈) assume the structure as drawn. The source made the active and inactive calls. The rule behind the calls is not given here.

Legend:
[1] = Selectivity index, ratio of CC50 for human MRC5 cells to IC50 for methicillin resistant Staphylococcus aureus; type: toxicity; conditions: read-out: Ratio CC50/IC50
Enterococcus [2] = assay: Antibacterial activity against vancomycin-resistant Enterococcus assessed as zone of inhibition incubated for 18 hrs by spot on lawn assay; type: functional, organism-based
In short: (§1)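 Spot-on-lawn assay. Plates of 1.5% agar in LB were overlaid with 0.7% LB agar seeded with overnight culture at 0.01 OD600. Aqueous 5 mg mL−1 solutions were spotted at 35, 25, 10 and 5 μg, with a 1:1 water/methanol vehicle spot. After 18 h at 37 °C, inhibition zone diameters were measured with a ruler.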

Candida albicans [3] = assay: Antifungal activity against Candida albicans incubated for 16 hrs by broth microdilution method; type: functional
[4] = Selectivity index, ratio of CC50 for human MRC5 cells to IC50 for MexAB-OprM deleted Pseudomonas aeruginosa; type: toxicity; conditions: read-out: Ratio CC50/IC50
Saccharomyces cerevisiae = assay: Antifungal activity against Saccharomyces cerevisiae incubated for 16 hrs by broth microdilution method; type: functional
Pseudomonas aeruginosa = assay: Antibacterial activity against MexAB-OprM deleted Pseudomonas aeruginosa incubated for 16 hrs by broth microdilution method; type: functional, organism-based; conditions: for IC50: 16 h; for MIC: time 16 hrs
Staphylococcus aureus [5] = assay: Antibacterial activity against methicillin resistant Staphylococcus aureus assessed as zone of inhibition incubated for 18 hrs by spot on lawn assay; type: functional, organism-based; in short: as §1
Staphylococcus aureus [6] = assay: Antibacterial activity against NorA deleted Staphylococcus aureus incubated for 16 hrs by broth microdilution method; type: functional, organism-based; conditions: for IC50: 16 h; for MIC: time 16 hrs
In short: (§2)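 Cation-adjusted Mueller-Hinton broth microdilution. Overnight cultures from single colonies were diluted to OD600 0.004. Final compound range was 256–2 μg mL−1 in 1:1 methanol/water vehicle, with doxycycline and vehicle controls. Plates were incubated 16 h at 37 °C. OD600 was normalized to controls, and MIC was the lowest concentration inhibiting >90% growth. Two biological replicates in duplicate; reported as a range.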

Staphylococcus aureus [7] = assay: Antibacterial activity against Staphylococcus aureus assessed as zone of inhibition incubated for 18 hrs by spot on lawn assay; type: functional, organism-based
In short: (§3)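 Overnight LB cultures diluted to OD600 0.01 in 0.7% LB top agar, overlaid on 1.5% LB agar; 5 mg mL−1 aqueous compound spotted at 35, 25, 10 and 5 μg with 1:1 water/methanol vehicle spot; 37 °C, 18 h; inhibition zone diameter measured by ruler.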

[8] = Selectivity index, ratio of CC50 for human MRC5 cells to IC50 for Enterococcus faecalis ATCC 29212; type: toxicity; conditions: read-out: Ratio CC50/IC50
Enterococcus [9] = assay: Antibacterial activity against vancomycin-resistant Enterococcus incubated for 20 hrs by broth microdilution method
Staphylococcus aureus [10] = assay: Antibacterial activity against wild type Staphylococcus aureus 8810 incubated for 16 hrs by broth microdilution method; type: functional, organism-based; conditions: for IC50: Staphylococcus aureus, 8810, 16 h; for MIC: Staphylococcus aureus, 8810, time 16 hrs; in short: as §2
[11] = Selectivity index, ratio of CC50 for human MRC5 cells to IC50 for vancomycin-resistant Enterococcus; type: toxicity; conditions: read-out: Ratio CC50/IC50
Enterococcus faecalis [12] = assay: Antibacterial activity against Enterococcus faecalis ATCC 29212 assessed as zone of inhibition incubated for 18 hrs by spot on lawn assay; type: functional, organism-based; in short: as §3
[13] = Cytotoxicity against human MRC5 cells incubated for 24 hrs by MTS assay; type: toxicity, cell-based
In short: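 MRC-5 lung fibroblasts seeded 5000 per well; medium replaced with compound 16–192 μg mL−1 or matching 1:1 methanol:water vehicle; 24 h, then MTS 3–4 h; absorbance 490 nm; viability relative to untreated cells, normalized to vehicle; CC50 from two independent assays in duplicate, mean ± SD.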

Staphylococcus aureus [14] = assay: Antibacterial activity against methicillin resistant Staphylococcus aureus ATCC 43300 incubated for 16 hrs by broth microdilution method; type: functional, organism-based; conditions: for IC50: ATCC 43300, 16 h; for MIC: ATCC 43300, time 16 hrs; in short: as §2
[15] = Selectivity index, ratio of CC50 for human MRC5 cells to IC50 for Acinetobacter baumannii ATCC 17978; type: toxicity; conditions: read-out: Ratio CC50/IC50
Acinetobacter baumannii = assay: Antibacterial activity against Acinetobacter baumannii ATCC 17978 incubated for 16 hrs by broth microdilution method; type: functional, organism-based; conditions: for IC50: ATCC 17978, 16 h; for MIC: ATCC 17978, time 16 hrs
Staphylococcus aureus [16] = assay: Antibacterial activity against NorA deleted Staphylococcus aureus assessed as zone of inhibition incubated for 18 hrs by spot on lawn assay; type: functional, organism-based; in short: as §3
Klebsiella pneumoniae = assay: Antibacterial activity against Klebsiella pneumoniae ATCC 29665 incubated for 16 hrs by broth microdilution method; type: functional, organism-based; conditions: for IC50: ATCC 29665, 16 h; for MIC: ATCC 29665, time 16 hrs
[17] = Selectivity index, ratio of CC50 for human MRC5 cells to IC50 for Staphylococcus aureus; type: toxicity; conditions: read-out: Ratio CC50/IC50
Enterococcus faecalis [18] = assay: Antibacterial activity against Enterococcus faecalis ATCC 29212 incubated for 20 hrs by broth microdilution method; conditions: ATCC 29212, 20 h
[19] = Selectivity index, ratio of CC50 for human MRC5 cells to IC50 for NorA deleted Staphylococcus aureus; type: toxicity; conditions: read-out: Ratio CC50/IC50
Candida albicans [20] = assay: Antifungal activity against Candida albicans assessed as zone of inhibition incubated for 18 hrs by spot on lawn assay; type: functional, organism-based; in short: as §3
[21] = Selectivity index, ratio of CC50 for human MRC5 cells to IC50 for Klebsiella pneumoniae ATCC 29665; type: toxicity; conditions: read-out: Ratio CC50/IC50

Row | Compound | selectivity ratio [1] | MIC (Candida albicans [3]) | selectivity ratio [4] | MIC (Saccharomyces cerevisiae) | IC50 (Pseudomonas aeruginosa) | MIC (Pseudomonas aeruginosa) | IC50 (Staphylococcus aureus [6]) | MIC (Staphylococcus aureus [6]) | selectivity ratio [8] | IC50 (Enterococcus [9]) | MIC (Enterococcus [9]) | IC50 (Staphylococcus aureus [10]) | MIC (Staphylococcus aureus [10]) | selectivity ratio [11] | CC50 at 24 h [13] | IC50 (Staphylococcus aureus [14]) | MIC (Staphylococcus aureus [14]) | selectivity ratio [15] | IC50 (Acinetobacter baumannii) | MIC (Acinetobacter baumannii) | also measured
1 | CCCOC(=O)[C@H]1O[C@@H](n2ccc(N)nc2=O)C=C[C@@H]1NC(=O)C[C@@H](N)CCN(C)C(=N)N | 0.6 | > 256 mg/L | 0.2 | 32 mg/L (≈ 68.9 µM) | 61.6 mg/L (≈ 133 µM) | > 128 mg/L | 20.6 mg/L (≈ 44.3 µM) | 32 mg/L (≈ 68.9 µM) | 1 | 23.6 mg/L (≈ 50.8 µM) | 128 mg/L (≈ 276 µM) | 14.5 mg/L (≈ 31.2 µM) | 32 mg/L (≈ 68.9 µM) | 0.4 | 10.2 mg/L (≈ 22 µM) | 15.8 mg/L (≈ 34 µM) | 32 mg/L (≈ 68.9 µM) | 0.2 | 42.3 mg/L (≈ 91.1 µM) | 128 mg/L (≈ 276 µM) | Activity (Enterococcus [2]): Active; Activity (Staphylococcus aureus [5]): Active; Activity (Staphylococcus aureus [7]): Active; Activity (Enterococcus faecalis [12]): Active; Activity (Staphylococcus aureus [16]): Active; IC50 (Klebsiella pneumoniae): 60.1 mg/L (≈ 129 µM); MIC (Klebsiella pneumoniae): 128 mg/L (≈ 276 µM); selectivity ratio [17]: 0.7; IC50 (Enterococcus faecalis [18]): 10.5 mg/L (≈ 22.6 µM); MIC (Enterococcus faecalis [18]): 16 mg/L (≈ 34.4 µM); selectivity ratio [19]: 0.5; Activity (Candida albicans [20]): inactive; selectivity ratio [21]: 0.2
2 | C#CCCCOC(=O)[C@H]1O[C@@H](n2ccc(N)nc2=O)C=C[C@@H]1NC(=O)C[C@@H](N)CCN(C)C(=N)N | 1.7 | > 128 mg/L | 0.7 | 64 mg/L (≈ 131 µM) | 74.3 mg/L (≈ 152 µM) | > 128 mg/L | 36 mg/L (≈ 73.7 µM) | 64 mg/L (≈ 131 µM) | 4.1 | 72.1 mg/L (≈ 148 µM) | 128 mg/L (≈ 262 µM) | 19.3 mg/L (≈ 39.5 µM) | 64 mg/L (≈ 131 µM) | 0.7 | 50.4 mg/L (≈ 103 µM) | 29.2 mg/L (≈ 59.8 µM) | 64 mg/L (≈ 131 µM) | 0.8 | 61.5 mg/L (≈ 126 µM) | > 128 mg/L | Activity (Enterococcus [2]): Active; Activity (Staphylococcus aureus [5]): Active; Activity (Staphylococcus aureus [7]): Active; Activity (Enterococcus faecalis [12]): Active; Activity (Staphylococcus aureus [16]): Active; IC50 (Klebsiella pneumoniae): 92.3 mg/L (≈ 189 µM); MIC (Klebsiella pneumoniae): > 128 mg/L; selectivity ratio [17]: 2.6; IC50 (Enterococcus faecalis [18]): 12.2 mg/L (≈ 25 µM); MIC (Enterococcus faecalis [18]): 32 mg/L (≈ 65.5 µM); selectivity ratio [19]: 1.4; Activity (Candida albicans [20]): inactive; selectivity ratio [21]: 0.5
3 | CN(CC[C@H](N)CC(=O)N[C@H]1C=C[C@H](n2ccc(N)nc2=O)O[C@@H]1C(=O)OCc1ccccc1)C(=N)N | 0.7 | > 128 mg/L | 0.2 | 128 mg/L (≈ 250 µM) | 89.3 mg/L (≈ 174 µM) | > 128 mg/L | 46.6 mg/L (≈ 90.9 µM) | 128 mg/L (≈ 250 µM) | 1.2 | > 64 mg/L | 128 mg/L (≈ 250 µM) | 33 mg/L (≈ 64.4 µM) | 128 mg/L (≈ 250 µM) | < 0.3 | 17.4 mg/L (≈ 33.9 µM) | 23.3 mg/L (≈ 45.5 µM) | 32 mg/L (≈ 62.4 µM) | 0.2 | 85.1 mg/L (≈ 166 µM) | > 128 mg/L | IC50 (Klebsiella pneumoniae): 58.8 mg/L (≈ 115 µM); MIC (Klebsiella pneumoniae): > 128 mg/L; selectivity ratio [17]: 0.5; IC50 (Enterococcus faecalis [18]): 14.6 mg/L (≈ 28.5 µM); MIC (Enterococcus faecalis [18]): 16 mg/L (≈ 31.2 µM); selectivity ratio [19]: 0.4; selectivity ratio [21]: 0.3
